{"data": "Experimental data pooled from the literature", "target": "Casein kinase I isoform gamma-3 (CSNK1G3, Homo sapiens, UniProt Q9Y6M4)", "note": "Lines come from different studies, so protocols differ."}
{"Compound": "Cc1sc(C(=O)NC2COC2)cc1-n1cc(NC(=O)Nc2c(F)cccc2Cl)cn1", "read-out": "enzyme activity", "mode": "inhibitor", "tested at": "10 µM", "quantity": "remaining activity", "result": "91.3%"}
{"Compound": "Cc1ccc(Nc2nccc(N(C)c3ccc4c(C)n(C)nc4c3)n2)cc1S(N)(=O)=O", "read-out": "enzyme activity", "mode": "inhibitor", "tested at": "0.3 µM", "quantity": "inhibition", "result": "-8%"}
{"Compound": "CCOc1cc(-c2nncn2C)ccc1Nc1ncc2cc(C)nc(NCC(C)(C)C)c2n1", "read-out": "enzyme activity", "mode": "inhibitor", "method": "FRET", "tested at": "1 µM", "quantity": "inhibition", "result": "< 15%"}
{"Compound": "Cn1c2c(c3ccc(Cl)c(Cl)c31)C(C#N)C1(CCNCC1)NC2=O (racemic)", "read-out": "thermal stability", "method": "DSF", "tested at": "10 µM", "quantity": "ΔTm", "result": "2.9 °C"}
{"Compound": "N#CCCc1ccc2c(c1)-c1[nH]c3ccc([N+](=O)[O-])cc3c1CC(=O)N2", "read-out": "cell-free assay", "tested at": "0.5 µM", "quantity": "remaining signal", "result": "89.7%"}
{"Compound": "NS(=O)(=O)c1cc(NC(=O)Cc2ccccc2)ccc1Oc1cccc(Cl)c1", "read-out": "cell-free assay", "method": "competition with immobilised ligand", "tested at": "1 µM", "quantity": "remaining binding", "result": "74%"}
{"Compound": "CC(C)(C)c1nc(-c2cccc(NS(=O)(=O)c3c(F)cccc3F)c2F)c(-c2ccnc(N)n2)s1", "read-out": "enzyme activity", "mode": "inhibitor", "method": "radiometric", "tested at": "1 µM", "quantity": "remaining activity", "result": "91%"}
{"Compound": "CN(c1nccc(-c2cnn3ncccc23)n1)C1CC1", "read-out": "binding", "tested at": "1 µM", "quantity": "remaining binding", "result": "100%"}
{"Compound": "CCCOc1ccc([C@@H]2[C@@H](C(=O)O)[C@H](c3ccc4c(c3)OCO4)CN2CC(=O)Nc2c(CC)cccc2CC)cc1", "read-out": "cell-free assay", "method": "competition with immobilised ligand", "tested at": "1 µM", "quantity": "remaining binding", "result": "100%"}
{"Compound": "COc1cc2ncnc(Nc3ccc(F)c(Cl)c3)c2cc1OCCCN1CCOCC1", "read-out": "cell-free assay", "tested at": "0.5 µM", "quantity": "remaining signal", "result": "103%"}
{"Compound": "CNC(=O)c1cc(Oc2ccc(NC(=O)Nc3ccc(Cl)c(C(F)(F)F)c3)cc2)ccn1", "read-out": "enzyme activity", "mode": "inhibitor", "tested at": "0.3 µM", "quantity": "inhibition", "result": "-4%"}
{"Compound": "O=C1NC(=O)c2cc(Nc3ccc(F)cc3)c(Nc3ccc(F)cc3)cc21", "read-out": "cell-free assay", "tested at": "0.5 µM", "quantity": "remaining signal", "result": "90.7%"}
{"Compound": "CCS(=O)(=O)c1cc2cc(C[C@@](O)(CC(C)(C)c3ccc(F)cc3C(N)=O)C(F)(F)F)[nH]c2cn1", "read-out": "cell-free assay", "method": "competition with immobilised ligand", "tested at": "1 µM", "quantity": "remaining binding", "result": "100%"}
{"Compound": "Cc1cnc(NC2CCOCC2)nc1-n1cnc(C(=O)NC(CN)c2cc(F)cc(Cl)c2)c1 (centres unmarked)", "read-out": "enzyme activity", "mode": "inhibitor", "method": "radiometric", "tested at": "1 µM", "quantity": "remaining activity", "result": "33%"}
{"Compound": "CS(=O)(=O)CCNCc1ccc(-c2ccc3ncnc(Nc4ccc(OCc5cccc(F)c5)c(Cl)c4)c3c2)o1", "read-out": "cell-free assay", "tested at": "0.5 µM", "quantity": "remaining signal", "result": "104%"}
{"Compound": "Cc1cc(NC(=O)c2cccc3cc(-c4cccc5[nH]nc(N)c45)ccc23)ccc1F", "read-out": "enzyme activity", "mode": "inhibitor", "tested at": "0.1 µM", "quantity": "activity vs control", "result": "107%"}
{"Compound": "CCCS(=O)(=O)Nc1ccc(F)c(C(=O)c2c[nH]c3ncc(-c4ccc(Cl)cc4)cc23)c1F", "read-out": "enzyme activity", "mode": "inhibitor", "tested at": "1 µM", "quantity": "inhibition", "result": "< 10%"}
{"Compound": "Cn1c2c(c3ccc(Cl)c(Cl)c31)C(C#N)C1(CCOCC1)NC2=O (centres unmarked)", "read-out": "thermal stability", "method": "DSF", "tested at": "10 µM", "quantity": "ΔTm", "result": "0.2 °C"}
{"Compound": "COc1cc2ncnc(Nc3ccc(Oc4ccccc4)c(C)c3C)c2cc1OC", "read-out": "enzyme activity", "mode": "inhibitor", "tested at": "1 µM", "quantity": "inhibition", "result": "3%"}
{"Compound": "CS(=O)(=O)c1cc(C2(NC(=O)c3cncc4c3cnn4-c3ccc(F)cc3)CC2)ccn1", "read-out": "cell-free assay", "method": "competition with immobilised ligand", "tested at": "1 µM", "quantity": "remaining binding", "result": "100%"}
{"Compound": "COc1cc2c(N3CCN(C(=O)Nc4ccc(OC(C)C)cc4)CC3)ncnc2cc1OCCCN1CCCCC1", "read-out": "cell-free assay", "tested at": "0.5 µM", "quantity": "remaining signal", "result": "95%"}
{"Compound": "Cc1cc(-n2nc(Cc3cc(F)cc(C(F)(F)F)c3)nc2C)ccc1C(N)=O", "read-out": "cell-free assay", "method": "competition with immobilised ligand", "tested at": "1 µM", "quantity": "remaining binding", "result": "95%"}
{"Compound": "CCN1CCC2(CC1)NC(=O)c1c(c3ccc(Cl)c(Cl)c3n1C)C2C#N (racemic)", "read-out": "thermal stability", "method": "DSF", "tested at": "10 µM", "quantity": "ΔTm", "result": "0.8 °C"}
{"Compound": "O=C(N[C@H]1CCCCC/C=C\\C2C[C@@]2(C(=O)O)NC(=O)[C@@H]2C[C@@H](Oc3ccncc3)CN2C1=O)OC1CCCC1 (some centres unmarked)", "read-out": "binding", "method": "competition with immobilised ligand", "tested at": "1 µM", "quantity": "remaining binding", "result": "100%"}
{"Compound": "Nc1ncnc2occ(-c3ccc(NC(=O)Nc4cc(C(F)(F)F)ccc4F)cc3)c12", "read-out": "cell-free assay", "mode": "inhibitor", "tested at": "20 µM", "quantity": "remaining signal", "result": "11%"}
{"Compound": "Cn1c2c(c3ccc(Cl)c(Cl)c31)C(C#N)C(C)(C)NC2=O (centres unmarked)", "read-out": "thermal stability", "method": "DSF", "tested at": "10 µM", "quantity": "ΔTm", "result": "0.5 °C"}
{"Compound": "O=S(=O)(NC1CCC(c2cc(F)ccc2F)(S(=O)(=O)c2ccc(Cl)cc2)CC1)C(F)(F)F (centres unmarked)", "read-out": "cell-free assay", "method": "competition with immobilised ligand", "tested at": "1 µM", "quantity": "remaining binding", "result": "83%"}
{"Compound": "Cn1c2c(Cl)c(Cl)ccc2c2cn[nH]c(=O)c21", "read-out": "thermal stability", "method": "DSF", "tested at": "10 µM", "quantity": "ΔTm", "result": "-0.1 °C"}
{"Compound": "CC(C)CC(=O)N1CCc2nc(-c3ccc(Br)cc3)nc(N(C)Cc3ccccc3)c2C1", "read-out": "cell-free assay", "method": "competition with immobilised ligand", "tested at": "0.1 µM", "quantity": "remaining binding", "result": "100%"}
